Source: PubChem
In the library only some 2% were active in any assay of this set; here they are far more common.
MBD2 inh – blocks human MBD2 binding to methylated DNA. AID 686964. Q9UBB5. actives 0.31% (n = 370,000). inhibition, % at 4.4 µM. TR-FRET, MBD2 binding to methylated oligonucleotide; in the data active means inhibition above about 13%
ASAP1 inh – blocks human ASAP1-stimulated Arf1 GTP hydrolysis; Q9ULH1; GDP FP detection; inhibition, % at 16.5 µM; actives 0.19% (n = 360,000); AID 624377; in the data active means inhibition above about 25%;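 further: 0% = vehicle with enzyme and substrate and 100% = no enzyme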
Target sequence (Q9ULH1 325-724 limits assumed): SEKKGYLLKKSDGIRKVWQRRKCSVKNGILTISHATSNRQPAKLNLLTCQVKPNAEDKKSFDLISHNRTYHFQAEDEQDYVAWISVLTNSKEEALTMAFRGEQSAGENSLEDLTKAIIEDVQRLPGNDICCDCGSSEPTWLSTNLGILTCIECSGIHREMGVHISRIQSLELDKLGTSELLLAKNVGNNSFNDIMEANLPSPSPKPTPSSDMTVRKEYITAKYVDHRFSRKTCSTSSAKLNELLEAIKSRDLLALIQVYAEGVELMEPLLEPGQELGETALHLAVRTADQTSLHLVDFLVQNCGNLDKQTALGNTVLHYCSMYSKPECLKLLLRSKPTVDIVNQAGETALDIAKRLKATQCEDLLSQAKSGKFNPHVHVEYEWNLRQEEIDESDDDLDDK
TCR-CD3 inh – inhibitors of human TCR-CD3 interaction. actives 0.37% (n = 360,000). TAMRA-labeled TCR probe fluorescence, biochemical. AID 651800. inhibition, % at 9.4 µM;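 further: recombinant mutant TCR 2C K166C tagged with TAMRA read by polarization; 0% = receptor in buffer alone and 100% = receptor with positive control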
ARFGAP1 inh – rat ARFGAP1 inhibition | inhibition, % at 16.5 µM | actives 0.26% (n = 360,000) | AID 651572 | Q62848 | Arfgap1-stimulated ARF1 GTP hydrolysis, GDP FP detection;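 active means inhibition above a per-plate limit, mean inhibition of low control wells plus 3 SD, cut at about 25% in these data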;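 further: 0% = DMSO wells with enzyme and 100% = wells lacking Arfgap1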
Target sequence (Q62848 1-136 limits assumed): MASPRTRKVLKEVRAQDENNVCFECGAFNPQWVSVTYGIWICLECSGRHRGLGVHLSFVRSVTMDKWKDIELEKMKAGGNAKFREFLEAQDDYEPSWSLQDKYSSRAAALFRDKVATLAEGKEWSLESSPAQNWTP
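Replicates: Single well per compound | Assay system: Truncated rat Arfgap1 GAP domain | Control set: No-Arfgap1 wells (100%) versus DMSO full-reaction wells (0%) | Times: Enzyme reaction 120 min at 25 °C after 20 min preincubation | Reagent: Human ARF1(Δ1-17)-GTP substrate | Measured by: Tracer-displacement fluorescence polarization with EDTA stop, 620/688 nm | Measure: Percent inhibition of Arfgap1-stimulated GTP hydrolysis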
UHRF1 MBD2 ctr – human UHRF1 methylated DNA binding inhibitors. AID 687016. actives 0.75% (n = 370,000). UHRF1 binding to methylated oligo, TR-FRET. inhibition, % at 4.4 µM; in the data active means inhibition above about 21%;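 further: UHRF1 SRA domain binding a hemimethylated CpG hairpin DNA probe; 0% = median of test compound wells and 100% = reference inhibitor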
LEDGF integ inh – blocks HIV-1 LEDGF/p75-dependent DNA integration | TR-FRET IN-LEDGF/p75 DNA integration, Eu/Cy5 | inhibition, % at 3.7 µM | actives 0.64% (n = 370,000) | AID 743269;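 active means inhibition above the screen-wide mean plus 3 SD, cut at about 13% in these data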;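 further: signal is the Cy5 over europium emission ratio at 671 and 618 nm; 0% = plate median of compound wells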
BSA TAMRA ctr – BSA probe counter-screen for TCR-CD3 inhibitors | shares compounds with TCR-CD3 inh | TAMRA-labeled BSA probe fluorescence counterscreen | inhibition, % at 9.4 µM | actives 10% (n = 1,200) | AID 652035; in the data active means inhibition above about 23%;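 further: 0% = buffer low control and 100% = reference high control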
TCR-CD3 inh conf – confirmation of human TCR-CD3 interaction inhibitors; shares compounds with TCR-CD3 inh; TAMRA-labeled TCR probe fluorescence binding assay; inhibition, % at 9.4 µM; actives 48% (n = 1,200); AID 652036
UHRF1 ctr MBD2 – UHRF1 methyl-oligo binding inhibition as MBD2 counter-screen. shares compounds with MBD2 inh. UHRF1 binding to methylated oligonucleotide, TR-FRET. inhibition, % at 4.4 µM. actives 25% (n = 1,000). AID 720530; in the data active means inhibition above about 21%;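 further: UHRF1 SRA domain binding a labeled hemimethylated CpG hairpin DNA; 0% = vehicle only and 100% = reference inhibitor with vehicle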
MBD2 DBD conf – confirmation of human MBD2-DBD methylated oligonucleotide binding inhibitors; shares compounds with MBD2 inh; TR-FRET MBD2-DBD binding to methylated oligonucleotide; inhibition, % at 4.4 µM; actives 26% (n = 1,000); in the data active means inhibition above about 14%
IN multimer up – HIV-1 integrase multimerization activation, counter-screen | activation, % at 7.7 µM | AID 1053131 | shares compounds with LEDGF integ inh | TR-FRET HIV-1 integrase multimerization, biochemical | actives 17% (n = 2,000); in the data active means activation above about 8.9%
TRFRET interf – counter-screen for LEDGF/p75 integration inhibitors: TR-FRET optical interference | TR-FRET optical interference counterscreen, HIV-1 IN multimerization | 2,000 tested, under 10 active | shares compounds with LEDGF integ inh | AID 1053135 | inhibition, % at 7.7 µM;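 active means inhibition above the mean over all tested compounds plus 3 SD, which no compound reached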;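 further: 0% = integrase with antibodies and DMSO and 100% = antibodies without integrase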
IN-LEDGF confirm – LEDGF/p75-dependent HIV-1 integration inhibition, confirmation; actives 36% (n = 2,000); shares compounds with LEDGF integ inh; TR-FRET LEDGF/p75-dependent HIV-1 integration, biochemical; inhibition, % at 3.7 µM; in the data active means inhibition above about 14%
An asterisk follows results filed as active; nt = no result shown; ! = repeats disagree. Unless noted, no stated cut-off is given here; in the data, active means inhibition above about 19%; inactive means the rest.

SMILES | MBD2 inh | ASAP1 inh | TCR-CD3 inh | ARFGAP1 inh | UHRF1 MBD2 ctr | LEDGF integ inh | BSA TAMRA ctr | TCR-CD3 inh conf | UHRF1 ctr MBD2 | MBD2 DBD conf | IN multimer up | TRFRET interf | IN-LEDGF confirm
Cc1nc(S/C(=C\c2ccc(-c3ccc(C(=O)O)c(Cl)c3)o2)C(=O)O)n[nH]1 | 27* | -8 | 65* | -15 | 88* | 60* | 2 | 67* | 53* | 10 | 18* | -92 | 32*
O=[N+]([O-])c1c(Nc2ccccn2)cc(Cl)c2nonc12 | -5 | -12 | 45* | 17 | 9 | 70* | 17 | 14 | nt | nt | 2 | -7 | 40*
COc1cccc(-c2nc3n(n2)CCc2ccccc2-3)c1 | -2 | -4 | 2 | 11 | -3 | 6 | nt | nt | nt | nt | nt | nt | nt
COc1cccc(-n2c(SCc3cc(=O)oc4cc(O)c(O)cc34)nc3ccccc3c2=O)c1 | 7 | -1 | 19* | -1 | 15 | 27* | -13 | 32* | nt | nt | 14* | -50 | 72*
CSc1ccc(/C=N/NC(=O)c2ccc(-n3cnnn3)cc2)cc1 | 3 | 11 | 1 | 0 | -4 | 2 | nt | nt | nt | nt | nt | nt | nt
CCOC(=O)c1cccc(NC(=O)CN(C)S(=O)(=O)c2ccc(Cl)s2)c1 | -2 | nt | nt | nt | 0 | -2 | nt | nt | nt | nt | nt | nt | nt
CCOc1ccc(NS(=O)(=O)c2ccc(C(=O)N3CCC3)cc2)cc1 | 0 | 2 | -9 | 11 | 3 | 1 | nt | nt | nt | nt | nt | nt | nt
Cc1nc(C(F)(F)F)ccc1C(=O)Nc1ccccc1F | -1 | 7 | -5 | 17 | 1 | -6 | nt | nt | nt | nt | nt | nt | nt
COc1ccc(C[N+]2=C(N)NC3=C(C)Cn4c(=O)n(-c5ccccc5)c(=O)n4C3C2)c(OC)c1 (stereo not given) | 0 | nt | nt | nt | 7 | -2 | nt | nt | nt | nt | nt | nt | nt
Oc1cc(O)cc(C=Cc2ccc(O)c(O)c2)c1 | 2 | 5 | 21* | -5 | 7 | 51* | -8 | 14 | nt | nt | 43* | -217 | 42*
CCOc1ccc(NS(=O)(=O)c2ccc(C(=O)N(C)CC(=O)Nc3ccccc3Br)cc2)cc1 | 3 | -7 | 1 | -7 | 0 | -3 | nt | nt | nt | nt | nt | nt | nt
COc1cc(-c2[nH]nc3c2C(c2ccoc2)C(C#N)=C(N)O3)cc(OC)c1OC (stereo not given) | -8 | 2 | 2 | 7 | -7 | 3 | nt | nt | nt | nt | nt | nt | nt
CSc1nc(NCCOCCO)c2sc3nc(-c4ccco4)c4c(c3c2n1)CCC4 | 9 | 7 | 20* | -10 | 29* | 26* | -3 | 0 | nt | nt | 0 | 2 | 15*
Cc1nc(Cl)c(C(=O)NCCc2ccccc2)c(C)c1[N+](=O)[O-] | 0 | -7 | 5 | -2 | -1 | -2 | nt | nt | nt | nt | nt | nt | nt
CCC(=O)Nc1cccc(-c2nnc(SCC(=O)c3ccccc3)n2C)c1 | -1 | -29 | -7 | 9 | 7 | -1 | nt | nt | nt | nt | nt | nt | nt
CCOc1ccc(N(CC(=O)NC2CCC(C)CC2)S(=O)(=O)c2c(C)noc2C)cc1 (stereo not given) | -2 | 6 | 4 | -3 | 17 | 2 | nt | nt | nt | nt | nt | nt | nt
Cc1cc(NS(=O)(=O)c2ccc(NC(=S)NC(=O)c3cccnc3)cc2)no1 | 27* | 16 | 46* | -16 | 65* | 26* | 2 | 2 | 4 | 2 | 2 | -8 | -1
COc1ccc(S[C@]2(C(=O)N3CCOCC3)CC(=O)N(C(=O)c3ccccc3)[C@@H]2c2ccc(OC)cc2)cc1 | -3 | nt | nt | nt | 4 | -2 | nt | nt | nt | nt | nt | nt | nt
O=C(Nc1ccncc1)Nc1cccc(Cl)c1 | -3 | -17 | -3 | 1 | 1 | 1 | nt | nt | nt | nt | nt | nt | nt
CC1(C)CC(=O)C(C=Nc2ccc(N)cc2)=C(O)C1 | -10 | 8 | 23* | -12 | 8 | 36* | 0 | -1 | nt | nt | 5 | -18 | -3
Cc1cc(-c2csc(NC(=O)C3=COCCO3)n2)c(C)n1C | -4 | -2 | 22* | 0 | 0 | 43* | -10 | -3 | nt | nt | 7 | -37 | 47*
CCOC(=O)C1CCCN(C(=O)c2cc(-c3ccco3)nc3ccccc23)C1 (stereo not given) | 20* | 2 | 21* | 0 | 38* | 25* | -12 | 15 | 39* | 24* | 9 | -44 | 48*
N#Cc1c(SCC(=O)Nc2nncs2)sc2c(O)cc(=O)[nH]c12 | 18* | 0 | 27* | 8 | 48* | 20* | -13 | 9 | 43* | 23* | 29* | -146 | 26*
O=C(O)c1cc(O)c2c(c1)[C@H]([C@H]1c3cc(C(=O)O)cc(O)c3C(=O)c3c(O[C@@H]4O[C@H](CO)[C@@H](O)[C@H](O)[C@H]4O)cccc31)c1cccc(OC3O[C@H](CO)[C@@H](O)[C@H](O)[C@H]3O)c1C2=O (stereo not given in full) | 33* | 9 | 137* | -7 | 73* | 82* | -14 | 135* | 90* | 94* | 74* | -261 | 80*
CC1(C(=O)NCC2CCOCC2)Cc2c(-c3cccc(C(F)(F)F)c3)ccnc2O1 (stereo not given) | 2 | -8 | -13 | 4 | 0 | 0 | nt | nt | nt | nt | nt | nt | nt
Cc1cc(C)cc(OC(=O)COc2ccccc2C)c1 | -4 | -16 | 2 | -2 | 0 | 2 | nt | nt | nt | nt | nt | nt | nt
COc1cc(NCCCC(C)N)c2ncccc2c1 (stereo not given) | -16 | 3 | 62* | -6 | -4 | 30* | 22 | 14 | nt | nt | 5 | -19 | 63*
Cc1cc(C)c(S(=O)(=O)NCc2nc3nc(C)cc(C)n3n2)c(C)c1 | -2 | 3 | 3 | -12 | -2 | 0 | nt | nt | nt | nt | nt | nt | nt
